According to paper PMC8327618 (Journal of the American Chemical Society, 2021):

Tests used:
HEK293T (HEK) cells = test: Cell permeability by fluorescence microscopy; format: cell-based; details: 500 nM, 20 min, 37 °C
Procedure, shortened: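 HEK293T cells incubated with 500 nM test compound (free acid or acetoxymethyl ester forms) for 20 min at 37 °C, washed once with HBSS, then imaged by widefield fluorescence and DIC microscopy to assess uptake.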

[1] = pH titration of absorbance; format: physicochemical; details: for phenolic pKa (transition to the dianion): absorbance at λmax vs pH, 10 mM buffers, 150 mM NaCl, 2 μM dye
Procedure, shortened: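 Dichlorofluorescein dyes at 2 μM in 10 mM buffered solutions containing 150 mM NaCl, spanning pH 2.4 to 9.8 (intermediate steps 3.1–9.2); absorbance spectra recorded and normalized. Normalized absorbance at λmax plotted against pH and fitted to sigmoidal dose-response curves to obtain pKa; n = 3 independent determinations, error as ± SEM.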

[2] = MTT reduction assay, cellular toxicity; format: cell-based
[3] = Spectroscopic characterization in 0.1 M NaOH; format: physicochemical; details: in 0.1M NaOH(aq); for ε: at max absorption; for Φfl: relative to fluorescein

Row | uptake into cells / cell permeability (HEK293T (HEK) cells) | pKa of trianion formation (phosphonate, hypsochromic shift) ([1]; quantification of 5 nm hypsochromic shift with increasing pH) | λem [3] [nm] | λmax [3] [nm] | ε [3] | Φfl [3] | phenolic pKa (transition to the dianion) [1] | Compound | cellular toxicity [2]
1 |  |  | 508 | 488 | 84,000 M^−1cm^−1 | 0.94 | 4.8 | 2’,7’-difluoro-3-phosphonofluorescein [compound 5] | 
2 |  |  | 514 | 491 | 88,000 M^−1cm^−1 | 0.92 |  | O=C1OC2(c3ccc(O)cc3Oc3cc(O)ccc32)c2ccccc21 [fluorescein, reference compound] | 

Second part, the compound before the results:

Row | Compound | uptake into cells / cell permeability (HEK293T (HEK) cells) | pKa of trianion formation (phosphonate, hypsochromic shift) ([1]; quantification of 5 nm hypsochromic shift with increasing pH) | λem [3] [nm] | λmax [3] [nm] | ε [3] | Φfl [3] | phenolic pKa (transition to the dianion) [1] | cellular toxicity [2]
3 | 2’,7’-dichloro-3-phosphonofluorescein [compound 4] | no uptake | 7.8 | 517 | 498 | 88,000 M^−1cm^−1 | 0.90 |  | very low cellular toxicity
4 | 2’,7’-dichloro-3-carboxyfluorescein [2’,7’-dichloro-3-carboxy-fluorescein, reference compound] |  |  |  | 502 |  |  |  | 
5 | O=c1ccc2c(-c3ccccc3P(=O)(O)O)c3ccc(O)cc3oc-2c1 [compound 6, 3-phosphonofluorescein] |  |  | 508 | 487 | 75,000 M^−1cm^−1 | 0.99 | 6.4 | 
6 | 2’,7’-dichloro-3-sulfonofluorescein [sF.Cl, reference compound] |  |  | 526 | 509 | 87,000 M^−1cm^−1 | 0.89 |  | 
